Data taken from PubChem BioAssay.
Active and inactive are the calls of the source.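 How the source made its calls, unless noted: active means viability at or under a set limit in both replicates, limit being median viability minus 3 SD (cut at about 48% in these data, passing the limit was not always enough); inconclusive means at or under the limit in just one replicate; inactive means at or above the limit in both replicates.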

Key:
[1] = reduced viability of SK-BR-3 breast cancer cells – cell-based, 24 h, human, pilot screen (AID 572;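 active means viability at or below 10% of carrier control in both of two separate runs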;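 further: compound exposure lasted between 18 and 24 h rather than exactly 24 h; 100% = carrier-treated control wells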); conditions: SK-BR-3 viability, CellTiter-Glo luminescence, at 10 µM, stronger effect = lower value
[2] = HUVEC growth inhibition – cell-based, human, primary screen (AID 575;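 active means viability at or below 30% in both replicate assays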;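 further: 100% = median of untreated cell wells with 0.1% DMSO on each plate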); conditions: HUVEC proliferation, CellTiter-Glo luminescence, 72 h; at 10 µM; stronger effect = lower value
How it was run: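 Assay system: Primary human umbilical vein endothelial cells | Quantity: 1250 cells per well | Medium: Supplemented EBM, 2% fetal bovine serum | Detection: CellTiter-Glo luminescence measuring cellular ATP | Read-out: % viability vs DMSO wells | Plate: Collagen-coated 384-well format | Times: 72 h exposure, 37 °C, 5% CO2, 30 min RT equilibration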

[3] = H69AR cell proliferation blockers – human, duplicate replicates, primary screen (AID 580); conditions: H69AR lung tumor cells viability, ATP luminescence, 72 h; at 10 µM; stronger effect = lower value;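 further: 100% = mean luminescence of untreated wells and 0% = no signal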
[4] = MRP1 drug-resistance reversers in H69AR cells – cell-based, doxorubicin co-treatment, pilot screen (AID 601;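 active means viability loss from added drug above about 55%, and viability with drug at most 40%, in both replicates, limit read from the data, passing the limit was not always enough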); conditions: CellTiter-Glo, 72 h, at 10 µM; for differential viability (reversal): stronger effect = higher value
[5] = yeast transport mutant growth inhibition pilot in 384-well plates, post-Golgi transport modulator project (AID 636; in the data active means inhibition above about 31%); conditions: absorbance 615 nm, about 18 h, stronger effect = higher value
[6] = growth suppression of yeast trafficking mutant, preliminary HTS, modulators of trafficking downstream of Golgi apparatus project, 1536-format plate, OD 615 nm (AID 637; in the data active means inhibition above about 30%); conditions: yeast transport mutant growth, absorbance 615 nm, 18 h; stronger effect = higher value
[7] = H69AR cells + 2 uM doxorubicin, measured here: viability with 2 uM doxorubicin, stronger effect = lower value
[8] = H69AR cells, compound alone cytotoxicity

Row | Compound | viability [1] | viability [2] | viability [3] | differential viability (reversal) ([4]; H69AR cells + 2 uM doxorubicin) | viability [4, 7] | viability [4, 8] | inhibition [5] | inhibition [6]
1 | COc1ccc(/C(O)=C2\C(=O)C(=O)N(c3cc(C)on3)C2c2ccccc2OC)cc1 (stereo not given) | 105% (inactive) | 101% (inactive) | 78.5% (inactive) | -6.79% (inactive) | 85.3% | 78.5% | -8.27% (inactive) | -5.09% (inactive)
2 | S=c1[nH]nc(Cc2ccccc2)n1Cc1ccco1 | 78% (inactive) | 108% (inactive) | 96.3% (inactive) | -2.76% (inactive) | 99.1% | 96.3% | -1.64% (inactive) | -6.94% (inactive)
3 | CCc1c(C(=O)Nc2ncn(Cc3cccc(C)c3)n2)csc1C | 105% (inactive) | 112% (inactive) | 85.6% (inactive) | 4.33% (inactive) | 81.3% | 85.6% | -2.84% (inactive) | -1.64% (inactive)
4 | Cc1cc(=O)n2[nH]c(-c3ccc(Cl)cc3)cc2n1 | 108% (inactive) | 75.8% (inactive) | 99.2% (inactive) | 8.53% (inactive) | 90.7% | 99.2% | -4.66% (inactive) | 5.45% (inactive)
5 | Cn1c(=O)c2c(nc(Br)n2CCSc2nnnn2-c2ccccc2)n(C)c1=O | 76% (inactive) | 105% (inactive) | 80.4% (inactive) | -14.9% (inactive) | 95.3% | 80.4% | -4.59% (inactive) | -7.27% (inactive)
6 | Cn1c(=O)c2c(ncn2CCO)n(C)c1=O | 119% (inactive) | 91% (inactive) | 100% (inactive) | 7.42% (inactive) | 93% | 100% | 0% (inactive) | 0.67% (inactive)
7 | CC(=O)OC1CSc2nc3ccccc3n2C1 (stereo not given) | 84% (inactive) | 111% (inactive) | 93.4% (inactive) | 7.46% (inactive) | 85.9% | 93.4% | -8.11% (inactive) | 3.45% (inactive)
8 | C1CCN=C(Nc2nc3c(s2)CCCC3)CC1 | 104% (inactive) | 109% (inactive) | 89.4% (inactive) | 7.56% (inactive) | 81.9% | 89.4% | -5.6% (inactive) | -1.45% (inactive)
9 | COC(=O)CC(C(=O)Nc1cc(C(=O)OC)cc(C(=O)OC)c1)N1CCN(C)CC1 (stereo not given) | 132% (inactive) | 99.5% (inactive) | 95.6% (inactive) | 5.77% (inactive) | 89.8% | 95.6% | -5.62% (inactive) | -7.9% (inactive)
10 | CCOC(=O)C(C(C)=O)c1nc(C)nc2c1nnn2Cc1ccccc1Cl (stereo not given) | 58% (inactive) | 71.7% (inactive) | 79.4% (inactive) | -9.73% (inactive) | 89.1% | 79.4% | 1.08% (inactive) | -2.18% (inactive)
11 | O=c1[nH]c(N2CCCCC2)nc2c1CCCC2 | 95% (inactive) | 96.2% (inactive) | 95.8% (inactive) | 5.24% (inactive) | 90.5% | 95.8% | -4.05% (inactive) | 15.3% (inactive)
12 | CC1=C(C)C(=O)C(CCCCC#CCCCC#CCO)=C(C)C1=O | 62% (inactive) | 78.8% (inactive) | 56.6% (inactive) | 23.8% (inactive) | 32.8% | 56.6% | 2.99% (inactive) | -1.5% (inactive)
13 | N/C(=N/O)c1nc(N2CCCCC2)nc(N2CCCCC2)n1 | 115% (inactive) | 80.5% (inactive) | 94.9% (inactive) | -0.21% (inactive) | 95.1% | 94.9% | -0.65% (inactive) | -0.98% (inactive)
14 | CC1(C)NC(=O)N(CC(O)CN2CCCC2)C1=O (stereo not given) | 96% (inactive) | 103% (inactive) | 97.2% (inactive) | 2.99% (inactive) | 94.2% | 97.2% | 0.13% (inactive) | -2.79% (inactive)
15 | COc1ccc(C2C(C(=O)c3sc(C)nc3C)=C(O)C(=O)N2CCN(C)C)cc1 (stereo not given) | 106% (inactive) | 106% (inactive) | 93.1% (inactive) | 12.4% (inactive) | 80.7% | 93.1% | -8% (inactive) | 4.36% (inactive)
